Where “and” joins values, the source holds several entries; their conditions need not be identical. Equal entries are not always repeated.
Test system: U2OS
Experiment: Multiplex assay against U2OS
Type: toxicity, cell-based
Details: human
Summary of the method: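 Live cells carried four stains from seeding: Hoechst33342, BioTracker Green Microtubule Cytoskeleton Dye, MitoTracker Red and Annexin V Alexa Fluor 680. They were imaged on a CQ1 microscope at 37°C and 5% CO2 after compound addition. Using CellPathfinder machine-learning gating, cells were split into Hoechst high-intensity objects or normal cells, normal cells into healthy, pyknosed or fragmented nuclei, and pyknosed cells into mitotic or apoptotic; tubulin, mitochondrial-mass and membrane-permeability phenotypes are per cents of healthy-nucleus cells.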

[1] = 12 h, 1 µM, compound concentration 1 uM, replicate 1
[2] = 12 h, 1 µM, compound concentration 1 uM, replicate 2
[3] = 12 h, 10 µM, compound concentration 10 uM, replicate 1
[4] = 12 h, 10 µM, compound concentration 10 uM, replicate 2
[5] = 24 h, 1 µM, compound concentration 1 uM, replicate 1
[6] = 24 h, 1 µM, compound concentration 1 uM, replicate 2
[7] = 24 h, 10 µM, compound concentration 10 uM, replicate 1
[8] = 24 h, 10 µM, compound concentration 10 uM, replicate 2
[9] = 48 h, 1 µM, compound concentration 1 uM, replicate 1
[10] = 48 h, 1 µM, compound concentration 1 uM, replicate 2
[11] = 48 h, 10 µM, compound concentration 10 uM, replicate 1
[12] = 48 h, 10 µM, compound concentration 10 uM, replicate 2

## O=C(NCCCC1CCCCC1)c1ccc(CNC(=O)c2cnn(-c3ccccc3)c2C(F)(F)F)cc1 [SR-321]
[1]
  Population Apoptotic (%): 37% [middle of 4 runs]
  Population Healthy Nuclei (%): 74% and 91%
  Population Hoechst High Intensity Objects (%): 6% and 9% and 5%
  Population Membrane Permeable-Phenotype (%): 9% and 7%
  Population Mitotic Cells (%): 66% [middle of 4 runs]
  Population Normal (%): 93% and 90% and 94%
  Population Pyknosed Nuclei (%): 14% and 13% and 7%
  Population Tubulin-Different-Phenotype (%): 15% and 16% and 35%
  Total Cell Count: 181 [middle of 4 runs]
[2]
  Population Healthy Nuclei (%): 89% and 53% and 83% and 88%
  Population Hoechst High Intensity Objects (%): 8% and 21% and 7%
  Population Membrane Permeable-Phenotype (%): 14% and 0% and 12%
  Population Normal (%): 91% and 78% and 92%
  Population Pyknosed Nuclei (%): 5% and 6%
  Population Tubulin-Different-Phenotype (%): 20% and 26%
  Total Cell Count: 89 [middle of 4 runs]
[3]
  Population Apoptotic (%): 40% and 31% and 41%
  Population Fragmented Nuclei (%): 9% [middle of 4 runs]
  Population Healthy Nuclei (%): 71% and 80% and 75% and 86%
  Population Hoechst High Intensity Objects (%): 2% and 4% and 6%
  Population Mitochondria Different-Phenotype (%): 24% and 25% and 20%
  Population Mitotic Cells (%): 60% and 68% and 58%
  Population Normal (%): 97% and 95% and 93%
  Population Pyknosed Nuclei (%): 14% [middle of 4 runs]
  Population Tubulin-Different-Phenotype (%): 15% [middle of 4 runs]
  Total Cell Count: 197 [middle of 4 runs]
[4]
  Population Healthy Nuclei (%): 66% and 69%
  Population Membrane Permeable-Phenotype (%): 5% and 0% and 11%
  Population Mitotic Cells (%): 80% and 50% and 81% and 88%
  Population Normal (%): 73% and 94% and 91% and 92%
  Total Cell Count: 117 [middle of 4 runs]
[5]
  Population Apoptotic (%): 40% and 45% and 15%
  Population Fragmented Nuclei (%): 8% [middle of 4 runs]
  Population Healthy Nuclei (%): 85% and 81% and 79% and 91%
  Population Membrane Permeable-Phenotype (%): 8% and 5% and 10%
  Population Mitotic Cells (%): 60% and 54% and 84%
  Population Normal (%): 94% and 96% and 98%
  Population Pyknosed Nuclei (%): 7% and 9% and 8%
  Population Tubulin-Different-Phenotype (%): 19% [middle of 4 runs]
  Total Cell Count: 233 [middle of 4 runs]
[6]
  Population Healthy Nuclei (%): 66% and 82% and 74% and 94%
  Population Membrane Permeable-Phenotype (%): 4% and 3% and 0% and 7%
  Population Mitochondria Different-Phenotype (%): 19% [middle of 4 runs]
  Population Mitotic Cells (%): 100% and 40%
  Population Normal (%): 85% and 95% and 89% and 97%
  Population Tubulin-Different-Phenotype (%): 30% and 22%
  Total Cell Count: 88 [middle of 4 runs]
[7]
  Population Apoptotic (%): 44% and 36% and 21%
  Population Healthy Nuclei (%): 71% and 75% and 74% and 89%
  Population Hoechst High Intensity Objects (%): 2% and 4%
  Population Membrane Permeable-Phenotype (%): 5% [middle of 4 runs]
  Population Mitochondria Different-Phenotype (%): 19% and 17%
  Population Mitotic Cells (%): 55% and 63% and 78%
  Population Normal (%): 97% and 95%
  Population Pyknosed Nuclei (%): 15% and 16% and 6%
  Population Tubulin-Different-Phenotype (%): 12% [middle of 4 runs]
  Total Cell Count: 232 [middle of 4 runs]
[8]
  Population Healthy Nuclei (%): 67% and 65% and 86%
  Population Mitotic Cells (%): 50% and 66% and 88%
  Population Normal (%): 93% and 81% and 92% and 96%
  Population Pyknosed Nuclei (%): 11% and 14%
  Total Cell Count: 124 [middle of 4 runs]
[9]
  Population Apoptotic (%): 33% and 45% and 47%
  Population Fragmented Nuclei (%): 5% and 9%
  Population Healthy Nuclei (%): 88% and 86%
  Population Hoechst High Intensity Objects (%): 1%
  Population Membrane Permeable-Phenotype (%): 2%
  Population Mitochondria Different-Phenotype (%): 11% and 8%
  Population Mitotic Cells (%): 66% and 54% and 52%
  Population Normal (%): 98%
  Population Pyknosed Nuclei (%): 7%
  Population Tubulin-Different-Phenotype (%): 23% and 19%
  Total Cell Count: 217 and 382 and 367
[10]
  Population Fragmented Nuclei (%): 4% and 7% and 6%
  Population Healthy Nuclei (%): 85% and 87%
  Population Hoechst High Intensity Objects (%): 6% and 3% and 8%
  Population Membrane Permeable-Phenotype (%): 6% and 5% and 4%
  Population Mitochondria Different-Phenotype (%): 18% and 10% and 15%
  Population Normal (%): 93% and 96% and 92%
  Population Pyknosed Nuclei (%): 10% and 4% and 6%
  Population Tubulin-Different-Phenotype (%): 42% and 18% and 27%
  Total Cell Count: 118 and 104 and 109
[11]
  Population Apoptotic (%): 50% and 43% and 45%
  Population Fragmented Nuclei (%): 9% and 10% and 8%
  Population Healthy Nuclei (%): 72% and 74% and 78%
  Population Hoechst High Intensity Objects (%): 3% and 2%
  Population Membrane Permeable-Phenotype (%): 3% and 2%
  Population Mitochondria Different-Phenotype (%): 16% and 11% and 7%
  Population Mitotic Cells (%): 49% and 56% and 54%
  Population Normal (%): 96% and 97%
  Population Pyknosed Nuclei (%): 18% and 14% and 13%
  Population Tubulin-Different-Phenotype (%): 10% and 4% and 12%
  Total Cell Count: 425 and 284 and 300
[12]
  Population Apoptotic (%): 61% and 60% and 57%
  Population Fragmented Nuclei (%): 18% and 16% and 20%
  Population Healthy Nuclei (%): 61% and 77% and 62%
  Population Membrane Permeable-Phenotype (%): 12% and 6% and 5%
  Population Mitochondria Different-Phenotype (%): 24% and 22% and 17%
  Population Mitotic Cells (%): 38% and 40% and 42%
  Population Normal (%): 82% and 94% and 91%
  Population Tubulin-Different-Phenotype (%): 16% and 15% and 17%
  Total Cell Count: 125 and 91 and 127

## CNCc1ccccc1-c1csc([C@H](C)Nc2nc(C)nc3cc(OC)c(OC)cc23)c1 [BAY-294]
[3]
  Population Apoptotic (%): 76% and 59%
  Population Hoechst High Intensity Objects (%): 7% and 6% and 3%
  Population Membrane Permeable-Phenotype (%): 100% and 75% and 50%
  Population Mitochondria Different-Phenotype (%): 100% and 90% and 41%
  Population Mitotic Cells (%): 23% and 40%
  Population Normal (%): 92% and 93% and 96%
  Population Tubulin-Different-Phenotype (%): 100% and 97%
[4]
  Population Apoptotic (%): 54% and 57% and 68%
  Population Healthy Nuclei (%): 38% and 23% and 66%
  Population Membrane Permeable-Phenotype (%): 88% and 86% and 54%
  Population Mitochondria Different-Phenotype (%): 96% and 93% and 66%
  Population Mitotic Cells (%): 45% and 42% and 31%
  Population Normal (%): 88% and 44%
[7]
  Population Apoptotic (%): 90% and 93% and 54%
  Population Membrane Permeable-Phenotype (%): 100% and 54%
  Population Mitochondria Different-Phenotype (%): 100% and 75%
  Population Normal (%): 94% and 86% and 96%
  Population Pyknosed Nuclei (%): 57% and 70%
  Population Tubulin-Different-Phenotype (%): 100%
[8]
  Population Apoptotic (%): 92% and 52% and 78%
  Population Fragmented Nuclei (%): 30% and 52%
  Population Membrane Permeable-Phenotype (%): 66% and 85%
  Population Mitochondria Different-Phenotype (%): 76% and 92%
  Population Normal (%): 82% and 92% and 45%
  Population Pyknosed Nuclei (%): 55% and 31% and 27%
  Population Tubulin-Different-Phenotype (%): 98% and 85%
[11]
  Population Apoptotic (%): 98%
  Population Fragmented Nuclei (%): 36%
  Population Healthy Nuclei (%): 1%
  Population Hoechst High Intensity Objects (%): 13%
  Population Membrane Permeable-Phenotype (%): 100%
  Population Mitochondria Different-Phenotype (%): 100%
  Population Mitotic Cells (%): 1%
  Population Normal (%): 86%
  Population Pyknosed Nuclei (%): 62%
  Population Tubulin-Different-Phenotype (%): 100%
[12]
  Population Apoptotic (%): 70%
  Population Fragmented Nuclei (%): 44%
  Population Healthy Nuclei (%): 18%
  Population Hoechst High Intensity Objects (%): 61%
  Population Mitotic Cells (%): 30%
  Population Normal (%): 38%
  Population Pyknosed Nuclei (%): 37%

Reference: ChEMBL document CHEMBL4689842, “EUbOPEN Chemogenomics Library wave 1” (2021)
